ChEMBL document CHEMBL1629439, “High-throughput identification of antibacterials against methicillin-resistant Staphylococcus aureus (MRSA) and the transglycosylase” (Bioorg Med Chem, 2010)
Converted amounts (≈) assume the structure as drawn.

Assays:
Staphylococcus aureus [1] = test: Antimicrobial activity against oxacillin- and methicillin-resistant Staphylococcus aureus isolate Sa-OXA-R2 after 18 to 24 hrs by alamar blue assay; format: functional
Procedure, shortened: (§1)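 Broth microdilution per NCCLS standard, Mueller-Hinton broth, 8-point twofold dilutions; exponentially growing cells at 5 10^5 cells/ml with compound, 18–24 h at 37 C; 20% Alamar blue added, fluorescence read; MIC90 taken as lowest concentration preventing at least 90% growth.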

Bacillus subtilis = test: Antimicrobial activity against Bacillus subtilis ATCC 23857 after 18 to 24 hrs by alamar blue assay; format: functional
Procedure, shortened: (§2)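 Broth microdilution per NCCLS in Mueller-Hinton broth, 8-point twofold dilutions, 384-well format. Exponential-phase cells at 5 × 10^5 cells/ml incubated with compound 18–24 h at 37 °C, then 20% Alamar blue added and fluorescence read. MIC90 taken as the lowest concentration preventing at least 90% bacterial growth.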

Escherichia coli = test: Antimicrobial activity against Escherichia coli ATCC […] after 18 to 24 hrs by alamar blue assay; format: functional; conditions: Escherichia coli; read-out: MIC; procedure, shortened: as §2
Pseudomonas aeruginosa = test: Antimicrobial activity against Pseudomonas aeruginosa ATCC 25619 after 18 to 24 hrs by alamar blue assay; format: functional; conditions: Pseudomonas aeruginosa, ATCC 25619; read-out: MIC; procedure, shortened: as §2
Acinetobacter baumannii = test: Antimicrobial activity against Acinetobacter baumannii ATCC 49139 after 18 to 24 hrs by alamar blue assay; format: functional; conditions: Acinetobacter baumannii, ATCC 49139; read-out: MIC; procedure, shortened: as §2
[2] = system: Stenotrophomonas maltophilia; test: Antimicrobial activity against Stenotrophomonas maltophilia ATCC 13637 after 18 to 24 hrs by alamar blue assay; format: functional; conditions: Stenotrophomonas maltophilia, ATCC 13637; read-out: MIC; procedure, shortened: as §2
Serratia marcescens = test: Antimicrobial activity against Serratia marcescens ATCC 14756 after 18 to 24 hrs by alamar blue assay; format: functional; conditions: Serratia marcescens, ATCC 14756; read-out: MIC; procedure, shortened: as §2
[3] = system: Mycolicibacterium smegmatis; test: Antimicrobial activity against Mycobacterium smegmatis BCRC 11565 after 18 to 24 hrs by alamar blue assay; format: functional; conditions: Mycolicibacterium smegmatis, BCRC 11565; read-out: MIC; procedure, shortened: as §2
[4] = Inhibition of transglycosylase assessed as inhibition of NBD- labelled lipid II polymerization
Procedure, shortened: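 100 µM NBD-labelled lipid II incubated 30 min with full-length PBP (EC, SA or Mtb) and 10 ng/µl N-acetylmuramidase in 50 mM Tris-HCl pH 8.0, 10 mM MgCl2, 0.1% Triton X-100, 10% DMSO, 15% MeOH. Supernatant run on anion-exchange HPLC with 20 mM–0.5 M ammonium acetate gradient. Inhibition calculated from substrate peak-area percentage. IC50 determined. S. aureus strains share one SA enzyme.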

Staphylococcus aureus [5] = test: Antimicrobial activity against methicillin-resistant Staphylococcus aureus isolate NTUH4722 after 18 to 24 hrs by alamar blue assay; format: functional; procedure, shortened: as §1
Staphylococcus aureus [6] = test: Antimicrobial activity against methicillin-resistant Staphylococcus aureus ATCC 33592 after 18 to 24 hrs by alamar blue assay; format: functional; conditions: Staphylococcus aureus, ATCC 33592; read-out: MIC; procedure, shortened: as §1
Staphylococcus aureus [7] = test: Antimicrobial activity against Staphylococcus aureus ATCC 29213 after 18 to 24 hrs by alamar blue assay

Row | SMILES | MIC (Staphylococcus aureus [1]) [µg/mL] | MIC (Bacillus subtilis) [µg/mL] | MIC (Escherichia coli) [µg/mL] | MIC (Pseudomonas aeruginosa) [µg/mL] | MIC (Acinetobacter baumannii) [µg/mL] | MIC [2] [µg/mL] | MIC (Serratia marcescens) [µg/mL] | MIC [3] [µg/mL] | IC90 [4] [µM] | MIC (Staphylococcus aureus [5]) [µg/mL] | MIC (Staphylococcus aureus [6]) [µg/mL] | MIC (Staphylococcus aureus [7]) [µg/mL]
1 | Cc1ccc(C(C)C)c(Oc2ccc(Cl)cc2NC(=O)c2cc(Cl)cc(Cl)c2O)c1 | ≤ 0.03 | < 0.03 | 8 (≈ 17.2 µM) | 16 (≈ 34.4 µM) | 16 (≈ 34.4 µM) | 16 (≈ 34.4 µM) | 16 (≈ 34.4 µM) | 0.5 (≈ 1.08 µM) | 50 | ≤ 0.03 | 0.25 (≈ 0.538 µM) | 1 (≈ 2.15 µM)
2 | Cc1ccc(C(C)C)c(Oc2ccccc2NC(=O)c2cc(Br)cc(Br)c2O)c1 | ≤ 0.03 | < 0.03 | 8 (≈ 15.4 µM) | 16 (≈ 30.8 µM) | 16 (≈ 30.8 µM) | 16 (≈ 30.8 µM) | 16 (≈ 30.8 µM) | 0.5 (≈ 0.963 µM) | 50 | ≤ 0.03 | 4 (≈ 7.7 µM) | 1 (≈ 1.93 µM)
3 | Cc1ccc(C(C)C)cc1Oc1ccc(Cl)cc1NC(=O)c1cc(Cl)cc(Br)c1O | ≤ 0.03 | < 0.03 | 8 (≈ 15.7 µM) | 16 (≈ 31.4 µM) | 16 (≈ 31.4 µM) | 16 (≈ 31.4 µM) | 16 (≈ 31.4 µM) | 0.5 (≈ 0.982 µM) | 50 | ≤ 0.03 | 0.5 (≈ 0.982 µM) | 1 (≈ 1.96 µM)
4 | O=C(Nc1ccc(Oc2ccc3ccccc3c2Cl)c(Cl)c1)c1cc(I)cc(I)c1O | ≤ 0.03 | < 0.03 | 8 (≈ 11.8 µM) | 16 (≈ 23.7 µM) | 16 (≈ 23.7 µM) | 16 (≈ 23.7 µM) | 16 (≈ 23.7 µM) | 0.5 (≈ 0.74 µM) | > 100 | ≤ 0.03 | 8 (≈ 11.8 µM) | 8 (≈ 11.8 µM)
5 | O=C(Nc1cc(Cl)cc(C(=O)c2ccc(Cl)cc2)c1Cl)c1cc(Cl)cc(Br)c1O | 0.5 (≈ 0.936 µM) | < 0.03 | 8 (≈ 15 µM) | 16 (≈ 30 µM) | 16 (≈ 30 µM) | 16 (≈ 30 µM) | 16 (≈ 30 µM) | 0.5 (≈ 0.936 µM) | 100 | 1 (≈ 1.87 µM) | 0.5 (≈ 0.936 µM) | 0.5 (≈ 0.936 µM)
6 | Cc1ccc(C(C)C)c(Oc2ccc(Cl)cc2NC(=O)c2cc(I)cc(I)c2O)c1 | ≤ 0.03 | < 0.03 | 8 (≈ 12.4 µM) | 16 (≈ 24.7 µM) | 16 (≈ 24.7 µM) | 16 (≈ 24.7 µM) | 16 (≈ 24.7 µM) | 0.5 (≈ 0.772 µM) | 50 | ≤ 0.03 | 0.5 (≈ 0.772 µM) | 4 (≈ 6.18 µM)
7 | O=C(Nc1cc(Cl)ccc1Oc1ccc(Cl)c2ccccc12)c1cc(Cl)cc(Br)c1O | ≤ 0.03 | < 0.03 | 8 (≈ 14.9 µM) | 16 (≈ 29.8 µM) | 16 (≈ 29.8 µM) | 16 (≈ 29.8 µM) | 16 (≈ 29.8 µM) | 0.5 (≈ 0.93 µM) | 100 | ≤ 0.03 | 16 (≈ 29.8 µM) | 8 (≈ 14.9 µM)
8 | O=C(Nc1cc(Cl)cc(C(=O)c2ccccc2)c1Cl)c1cc(Br)cc(Br)c1O | 4 (≈ 7.35 µM) | < 0.03 | 8 (≈ 14.7 µM) | 16 (≈ 29.4 µM) | 16 (≈ 29.4 µM) | 16 (≈ 29.4 µM) | 16 (≈ 29.4 µM) | 0.5 (≈ 0.919 µM) | 100 | 4 (≈ 7.35 µM) | 8 (≈ 14.7 µM) | 1 (≈ 1.84 µM)
9 | O=C(Nc1ccc(Oc2ccc3ccccc3c2Cl)c(Cl)c1)c1cc(Br)cc(Br)c1O | ≤ 0.03 | < 0.03 | 8 (≈ 13.7 µM) | 16 (≈ 27.5 µM) | 16 (≈ 27.5 µM) | 16 (≈ 27.5 µM) | 16 (≈ 27.5 µM) | 0.5 (≈ 0.859 µM) | 100 | ≤ 0.03 | ≤ 2 | ≤ 2
10 | O=C(Nc1ccc(Oc2cc3ccccc3cc2Cl)c(Cl)c1)c1cc(Br)cc(Br)c1O | ≤ 0.03 | < 0.03 | 8 (≈ 13.7 µM) | 16 (≈ 27.5 µM) | 16 (≈ 27.5 µM) | 16 (≈ 27.5 µM) | 16 (≈ 27.5 µM) | 0.5 (≈ 0.859 µM) | 100 | ≤ 0.03 | 4 (≈ 6.87 µM) | 4 (≈ 6.87 µM)
11 | O=C(Nc1ccc(S(=O)(=O)c2nc3ccccc3s2)c(Cl)c1)c1cc(Cl)cc(Cl)c1O | ≤ 0.03 | < 0.03 | 8 (≈ 15.6 µM) | 16 (≈ 31.1 µM) | 16 (≈ 31.1 µM) | 16 (≈ 31.1 µM) | 16 (≈ 31.1 µM) | 0.5 (≈ 0.973 µM) | 100 | ≤ 0.03 | 4 (≈ 7.78 µM) | 8 (≈ 15.6 µM)
12 | O=C(Nc1ccc(Oc2ccc(Br)c3ccccc23)c(Cl)c1)c1cc(Br)cc(Br)c1O | ≤ 0.03 | < 0.03 | 8 (≈ 12.8 µM) | 16 (≈ 25.5 µM) | 16 (≈ 25.5 µM) | 16 (≈ 25.5 µM) | 16 (≈ 25.5 µM) | 0.5 (≈ 0.798 µM) | 100 | ≤ 0.03 | ≤ 2 | 4 (≈ 6.38 µM)
13 | O=C(Nc1cc(Cl)ccc1Oc1ccc(Br)c2ccccc12)c1cc(Cl)cc(I)c1O | ≤ 0.03 | < 0.03 | 8 (≈ 12.7 µM) | 16 (≈ 25.4 µM) | 16 (≈ 25.4 µM) | 16 (≈ 25.4 µM) | 16 (≈ 25.4 µM) | 0.5 (≈ 0.795 µM) | 100 | ≤ 0.03 | 4 (≈ 6.36 µM) | 8 (≈ 12.7 µM)
14 | O=C(Nc1ccc(Oc2ccc3ccccc3c2Cl)c(Cl)c1)c1cc(Cl)cc(Br)c1O | ≤ 0.03 | < 0.03 | 8 (≈ 14.9 µM) | 16 (≈ 29.8 µM) | 16 (≈ 29.8 µM) | 16 (≈ 29.8 µM) | 16 (≈ 29.8 µM) | 0.5 (≈ 0.93 µM) | 100 | ≤ 0.03 | ≤ 2 | ≤ 2
15 | O=C(Nc1ccc(Sc2nc3ccccc3s2)c(Cl)c1)c1cc(Cl)cc(Cl)c1O | ≤ 0.03 | < 0.03 | 8 (≈ 16.6 µM) | 16 (≈ 33.2 µM) | 16 (≈ 33.2 µM) | 16 (≈ 33.2 µM) | 16 (≈ 33.2 µM) | 0.5 (≈ 1.04 µM) | > 100 | ≤ 0.03 | 4 (≈ 8.3 µM) | 8 (≈ 16.6 µM)
16 | Cc1ccc(C(=O)c2cc(NC(=O)c3cc(I)cc(I)c3O)ccc2Cl)cc1 | ≤ 0.03 | < 0.03 | 8 (≈ 13 µM) | 16 (≈ 25.9 µM) | 16 (≈ 25.9 µM) | 16 (≈ 25.9 µM) | 16 (≈ 25.9 µM) | 0.5 (≈ 0.81 µM) | 100 | ≤ 0.03 | 4 (≈ 6.48 µM) | 4 (≈ 6.48 µM)
17 | O=C(Nc1cc(Cl)ccc1Oc1cccc2c(Br)cccc12)c1cc(Cl)cc(Br)c1O | ≤ 0.03 | < 0.03 | 8 (≈ 13.7 µM) | 16 (≈ 27.5 µM) | 16 (≈ 27.5 µM) | 16 (≈ 27.5 µM) | 16 (≈ 27.5 µM) | 0.5 (≈ 0.859 µM) | 100 | ≤ 0.03 | ≤ 2 | 4 (≈ 6.87 µM)
18 | O=C(Nc1cc(S(=O)(=O)c2ccc(Cl)cc2)ccc1Cl)c1cc(I)cc(I)c1O | ≤ 0.03 | < 0.03 | 8 (≈ 11.9 µM) | 16 (≈ 23.7 µM) | 16 (≈ 23.7 µM) | 16 (≈ 23.7 µM) | 16 (≈ 23.7 µM) | 0.5 (≈ 0.742 µM) | 100 | ≤ 0.03 | 8 (≈ 11.9 µM) | 8 (≈ 11.9 µM)
19 | O=C(Nc1cc(Cl)cc(C(=O)c2ccc(Cl)cc2)c1Cl)c1cc(Br)cc(Br)c1O | 8 (≈ 13.8 µM) | < 0.03 | 8 (≈ 13.8 µM) | 16 (≈ 27.7 µM) | 16 (≈ 27.7 µM) | 16 (≈ 27.7 µM) | 16 (≈ 27.7 µM) | 0.5 (≈ 0.864 µM) | 100 | 8 (≈ 13.8 µM) | 2 (≈ 3.46 µM) | 0.5 (≈ 0.864 µM)
20 | O=C(Nc1ccc(Oc2ccc(Cl)c3cccnc23)c(Cl)c1)c1cc(Br)cc(Br)c1O | ≤ 0.03 | < 0.03 | 8 (≈ 13.7 µM) | 16 (≈ 27.4 µM) | 16 (≈ 27.4 µM) | 16 (≈ 27.4 µM) | 16 (≈ 27.4 µM) | 0.5 (≈ 0.858 µM) | 100 | ≤ 0.03 | 32 (≈ 54.9 µM) | 16 (≈ 27.4 µM)
21 | O=C(c1ccc(Cl)cc1)c1cc(NC(=O)c2cc(I)cc(I)c2O)ccc1Cl | ≤ 0.03 | < 0.03 | 8 (≈ 12.5 µM) | 16 (≈ 25.1 µM) | 16 (≈ 25.1 µM) | 16 (≈ 25.1 µM) | 16 (≈ 25.1 µM) | 0.5 (≈ 0.784 µM) | 100 | ≤ 0.03 | 4 (≈ 6.27 µM) | ≤ 2
22 | Cc1ccc(C(=O)c2cc(Cl)cc(NC(=O)c3cc(Br)cc(Br)c3O)c2Cl)cc1 | > 4 | < 0.03 | 8 (≈ 14.3 µM) | 16 (≈ 28.7 µM) | 16 (≈ 28.7 µM) | 16 (≈ 28.7 µM) | 16 (≈ 28.7 µM) | 0.5 (≈ 0.896 µM) | 100 | > 4 | > 4 | > 4
